# ChEMBL document CHEMBL4715736, “Identification of anticancer agents based on the thieno[2,3-b]pyridine and 1H-pyrazole molecular scaffolds” (2016)
# How the values were obtained:
# Type in all cases: functional
# ACHN [1] = experiment: Growth inhibition of human ACHN cells assessed as cell growth at 100 uM incubated for 48 hrs by sulforhodamine B assay relative to control; settings: read-out: Activity
# OVCAR-3 = experiment: Growth inhibition of human OVCAR-3 cells incubated for 48 hrs by sulforhodamine B assay
# Procedure, shortened: (§1)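 NCI DTP 60-line human tumour panel. Dose-response curves were run only for ligands active in the initial 10 µM screen. GI50 (concentration giving 50% of maximal inhibition of proliferation) and TGI (concentration giving total growth inhibition) were derived from these curves.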
# A498 [2] = experiment: Growth inhibition of human A498 cells incubated for 48 hrs by sulforhodamine B assay
# Procedure, shortened: (§2)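 NCI Developmental Therapeutics Program NCI60 panel. Compounds that were active in the 10 µM one-dose screen went on to dose–response testing. Growth at each concentration is expressed relative to untreated control (100%). GI50 (concentration giving 50% of maximal inhibition of proliferation) and TGI (concentration giving total growth inhibition) were derived from the curves.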
# NCI-H226 = experiment: Growth inhibition of human NCI-H226 cells assessed as cell growth at 0.1 uM incubated for 48 hrs by sulforhodamine B assay relative to control; settings: read-out: Activity
# SK-MEL-2 = experiment: Growth inhibition of human SK-MEL-2 cells assessed as cell growth at 0.1 uM incubated for 48 hrs by sulforhodamine B assay relative to control; settings: read-out: Activity
# M14 [3] = experiment: Growth inhibition of human M14 cells incubated for 48 hrs by sulforhodamine B assay
# Procedure, shortened: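 NCI60 panel at the NCI Developmental Therapeutics Program. Only compounds active in the 10 µM screen went to dose-response testing. GI50, the concentration giving 50% of maximal inhibition of proliferation, and TGI, the concentration giving total growth inhibition, were derived from the dose-response curves.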
# RXF 393 = experiment: Growth inhibition of human RXF 393 cells incubated for 48 hrs by sulforhodamine B assay; procedure, shortened: as §1
# HCT-116 = experiment: Growth inhibition of human HCT-116 cells assessed as cell growth at 1 uM incubated for 48 hrs by sulforhodamine B assay relative to control; settings: read-out: Activity
# SNB-75 = experiment: Growth inhibition of human SNB-75 cells assessed as cell growth at 0.1 uM incubated for 48 hrs by sulforhodamine B assay relative to control; settings: read-out: Activity
# HOP-92 = experiment: Growth inhibition of human HOP-92 cells assessed as cell growth at 0.1 uM incubated for 48 hrs by sulforhodamine B assay relative to control; settings: read-out: Activity
# HT-29 = experiment: Growth inhibition of human HT-29 cells assessed as cell growth at 0.01 uM incubated for 48 hrs by sulforhodamine B assay relative to control; settings: read-out: Activity
# A549 = experiment: Growth inhibition of human A549/ATCC cells assessed as cell growth at 1 uM incubated for 48 hrs by sulforhodamine B assay relative to control; settings: read-out: Activity; procedure, shortened: as §2
# U-251 = experiment: Growth inhibition of human U-251 cells assessed as cell growth at 100 uM incubated for 48 hrs by sulforhodamine B assay relative to control; settings: read-out: Activity
# SF-539 = experiment: Growth inhibition of human SF-539 cells assessed as cell growth at 1 uM incubated for 48 hrs by sulforhodamine B assay relative to control; settings: read-out: Activity
# SN12C = experiment: Growth inhibition of human SN12C cells assessed as cell growth at 0.1 uM incubated for 48 hrs by sulforhodamine B assay relative to control; settings: read-out: Activity
# NCI-H522 [4] = experiment: Growth inhibition of human NCI-H522 cells assessed as cell growth at 100 uM incubated for 48 hrs by sulforhodamine B assay relative to control; settings: read-out: Activity
# RPMI-8226 = experiment: Growth inhibition of human RPMI-8226 cells assessed as cell growth at 0.01 uM incubated for 48 hrs by sulforhodamine B assay relative to control; settings: read-out: Activity
# MCF7 = experiment: Growth inhibition of human MCF7 cells assessed as cell growth at 100 uM incubated for 48 hrs by sulforhodamine B assay relative to control; settings: read-out: Activity
# A498 [5] = experiment: Growth inhibition of human A498 cells assessed as cell growth at 100 uM incubated for 48 hrs by sulforhodamine B assay relative to control; settings: read-out: Activity; procedure, shortened: as §2
# SF-268 = experiment: Growth inhibition of human SF-268 cells incubated for 48 hrs by sulforhodamine B assay; procedure, shortened: as §1
# SK-OV-3 [6] = experiment: Growth inhibition of human SK-OV-3 cells assessed as cell growth at 1 uM incubated for 48 hrs by sulforhodamine B assay relative to control; settings: read-out: Activity
# M14 [7] = experiment: Growth inhibition of human M14 cells assessed as cell growth at 0.1 uM incubated for 48 hrs by sulforhodamine B assay relative to control; settings: read-out: Activity
# MOLT-4 = experiment: Growth inhibition of human MOLT-4 cells assessed as cell growth at 1 uM incubated for 48 hrs by sulforhodamine B assay relative to control; settings: read-out: Activity
# PC-3 = experiment: Growth inhibition of human PC-3 cells assessed as cell growth at 0.01 uM incubated for 48 hrs by sulforhodamine B assay relative to control; settings: read-out: Activity
# NCI-H522 [8] = experiment: Growth inhibition of human NCI-H522 cells assessed as cell growth at 0.1 uM incubated for 48 hrs by sulforhodamine B assay relative to control; settings: read-out: Activity
# HCT-15 = experiment: Growth inhibition of human HCT-15 cells assessed as cell growth at 0.1 uM incubated for 48 hrs by sulforhodamine B assay relative to control; settings: read-out: Activity
# COLO 205 = experiment: Growth inhibition of human COLO 205 cells assessed as cell growth at 0.1 uM incubated for 48 hrs by sulforhodamine B assay relative to control; settings: read-out: Activity; procedure, shortened: as §2
# ACHN [9] = experiment: Growth inhibition of human ACHN cells assessed as cell growth at 0.01 uM incubated for 48 hrs by sulforhodamine B assay relative to control; settings: read-out: Activity
# SK-OV-3 [10] = experiment: Growth inhibition of human SK-OV-3 cells assessed as cell growth at 0.1 uM incubated for 48 hrs by sulforhodamine B assay relative to control; settings: read-out: Activity
# OVCAR-5 = experiment: Growth inhibition of human OVCAR-5 cells assessed as cell growth at 1 uM incubated for 48 hrs by sulforhodamine B assay relative to control; settings: read-out: Activity
# UO-31 [11] = experiment: Growth inhibition of human UO-31 cells incubated for 48 hrs by sulforhodamine B assay; procedure, shortened: as §1
# UACC-257 = experiment: Growth inhibition of human UACC-257 cells assessed as cell growth at 0.1 uM incubated for 48 hrs by sulforhodamine B assay relative to control; settings: read-out: Activity
# UO-31 [12] = experiment: Growth inhibition of human UO-31 cells assessed as cell growth at 0.01 uM incubated for 48 hrs by sulforhodamine B assay relative to control; settings: read-out: Activity
# TK-10 = experiment: Growth inhibition of human TK-10 cells incubated for 48 hrs by sulforhodamine B assay; procedure, shortened: as §1
# SK-MEL-5 = experiment: Growth inhibition of human SK-MEL-5 cells assessed as cell growth at 100 uM incubated for 48 hrs by sulforhodamine B assay relative to control; settings: read-out: Activity
# [13] = read-out: LC50 (the source's name)
compound,measurement,setting,value
Cc1cc(C)c(NC(=O)c2sc3nc4c(cc3c2N)CN(Cc2ccccc2)CC4)c(C)c1,growth at 100 µM,ACHN [1],6%
same,GI50,OVCAR-3,2.32 µM
same,TGI,OVCAR-3,12.6 µM
same,CC50,OVCAR-3; [13],> 100 µM
same,GI50,A498 [2],1.31 µM
same,TGI,A498 [2],7.71 µM
same,CC50,A498 [2]; [13],> 100 µM
same,growth at 0.1 µM,NCI-H226,93%
same,growth at 0.1 µM,SK-MEL-2,113%
same,GI50,M14 [3],2.89 µM
same,LC50 (concentration killing 50% of cells),M14 [3],> 100 µM
same,TGI,M14 [3],31.5 µM
same,GI50,RXF 393,2.45 µM
same,TGI,RXF 393,18.5 µM
same,CC50,RXF 393; [13],> 100 µM
same,growth at 1 µM,HCT-116,79%
same,growth at 0.1 µM,SNB-75,94%
same,growth at 0.1 µM,HOP-92,70%
same,growth at 0.01 µM,HT-29,105%
same,growth at 1 µM,A549,90%
same,growth at 100 µM,U-251,-43%
same,growth at 1 µM,SF-539,88%
same,growth at 0.1 µM,SN12C,101%
same,growth at 100 µM,NCI-H522 [4],-29%
same,growth at 0.01 µM,RPMI-8226,101%
same,growth at 100 µM,MCF7,-8%
same,growth at 100 µM,A498 [5],-2%
same,GI50,SF-268,6.93 µM
same,LC50 (concentration killing 50% of cells),SF-268,> 100 µM
same,TGI,SF-268,64.8 µM
same,growth at 1 µM,SK-OV-3 [6],88%
same,growth at 0.1 µM,M14 [7],94%
same,growth at 1 µM,MOLT-4,96%
same,growth at 0.01 µM,PC-3,94%
same,growth at 0.1 µM,NCI-H522 [8],97%
same,growth at 0.1 µM,HCT-15,93%
same,growth at 0.1 µM,COLO 205,104%
same,growth at 0.01 µM,ACHN [9],97%
same,growth at 0.1 µM,SK-OV-3 [10],98%
same,growth at 1 µM,OVCAR-5,97%
same,GI50,UO-31 [11],4.78 µM
same,TGI,UO-31 [11],93.9 µM
same,CC50,UO-31 [11]; [13],> 100 µM
same,growth at 0.1 µM,UACC-257,93%
same,growth at 0.01 µM,UO-31 [12],91%
same,GI50,TK-10,5.06 µM
same,TGI,TK-10,> 100 µM
same,CC50,TK-10; [13],> 100 µM
same,growth at 100 µM,SK-MEL-5,-49%
